Assay results gathered from unrelated publications.
Protocols differ between the studies behind these lines.
Target: Serine/threonine-protein kinase BRSK2 (BRSK2, Homo sapiens, UniProt Q8IWQ3)
Sequence (Q8IWQ3 1-736, as in one of the studies): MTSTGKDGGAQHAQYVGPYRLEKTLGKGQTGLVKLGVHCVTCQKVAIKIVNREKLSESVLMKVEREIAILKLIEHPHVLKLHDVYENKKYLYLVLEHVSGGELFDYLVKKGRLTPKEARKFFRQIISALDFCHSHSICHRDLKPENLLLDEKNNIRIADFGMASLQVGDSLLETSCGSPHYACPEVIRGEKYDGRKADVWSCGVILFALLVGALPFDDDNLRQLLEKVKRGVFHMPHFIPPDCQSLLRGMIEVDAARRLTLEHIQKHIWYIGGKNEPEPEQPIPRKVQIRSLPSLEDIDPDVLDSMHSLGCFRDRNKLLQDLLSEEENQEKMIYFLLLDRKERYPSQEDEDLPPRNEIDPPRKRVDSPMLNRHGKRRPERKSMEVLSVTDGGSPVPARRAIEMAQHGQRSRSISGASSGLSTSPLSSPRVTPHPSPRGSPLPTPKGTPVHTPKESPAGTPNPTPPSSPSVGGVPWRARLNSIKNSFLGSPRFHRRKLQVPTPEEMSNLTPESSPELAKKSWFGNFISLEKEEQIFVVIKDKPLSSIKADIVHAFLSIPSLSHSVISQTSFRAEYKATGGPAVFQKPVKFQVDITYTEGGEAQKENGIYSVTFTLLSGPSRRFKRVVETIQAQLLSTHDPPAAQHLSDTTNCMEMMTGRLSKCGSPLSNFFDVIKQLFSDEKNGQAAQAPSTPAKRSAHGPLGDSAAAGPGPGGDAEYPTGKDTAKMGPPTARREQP

| Compound | test | conditions | measurement | value |
| --- | --- | --- | --- | --- |
| O=c1[nH]c2ccccc2n1C1CCN(Cc2ccc(-c3[nH]c4cc5ncnc5cc4nc3-c3ccccc3)cc2)CC1 | cell-free assay | 0.5 µM | remaining signal | 106% |
| N#CC1(c2ccccn2)CCN(Cc2cc(C(=O)O)c(=O)n3ccccc23)CC1 | cell-free assay, competition with immobilised ligand | 1 µM | remaining binding | 100% |
| COc1cc(Nc2ncc(F)c(Nc3ccc4c(n3)NC(=O)C(C)(C)O4)n2)cc(OC)c1OC | binding, competition with immobilised ligand | 10 µM | inhibition | 0% |
| CC(C)(C)c1cc(C=C(C#N)C#N)cc(Br)c1O | enzyme activity, inhibitor | 0.5 µM | remaining activity | 94.5% |
| Nc1ncc(-c2nc(N3CCOCC3)nc(N3CCOCC3)n2)c(C(F)F)n1 | binding, competition with immobilised ligand | 10 µM | remaining binding | 92% |
| Cn1cncc1[C@@](O)(COc1ccc(C#N)cc1-c1ccc(OC(F)(F)F)cc1)c1ccc(C#N)cc1 | cell-free assay, competition with immobilised ligand | 1 µM | remaining binding | 100% |
| Cc1nn(C)cc1-c1nc2c(N3CCN(Cc4ccc(Cl)cc4)CC3)c(Cl)cnc2[nH]1 | binding, competition with immobilised ligand | 1 µM | remaining binding | 100% |
| COc1ncccc1-c1cnn2ccc(N3CCN(C(=O)OC(C)C)CC3)nc12 | binding, competition with immobilised ligand | 1 µM | remaining binding | 82% |
